ChEMBL document CHEMBL5380845, “Going beyond Binary: Rapid Identification of Protein-Protein Interaction Modulators Using a Multifragment Kinetic Target-Guided Synthesis Approach” (J Med Chem, 2023)

Test: Inhibition of GST-tagged mouse Mcl-1 (152 to 309 residues)/FITC-labelled Bim (unknown origin) protein protein interaction at 100 uM by fluorescence polarization method relative to control
Summary of the method: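 Single-point fluorescence polarization competition at 100 μM. GST-tagged mouse Mcl-1(152–309) (20 nM stock in PBS, 0.005% Tween 20) was mixed with the compound in PBS containing 25% DMSO and 0.005% Tween 20. FITC-Bim-BH3 (10 nM stock in PBS, 5% DMSO) was then added and shaken 3 min at room temperature. Polarization (mP) was read at ex 480/em 535 nm, and percent inhibition is relative to control.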

| inhibition [%] | SMILES |
| --- | --- |
| 25 | [N-]=[N+]=NS(=O)(=O)c1ccc(CN2Cc3c(Cl)cccc3C(Sc3ccccc3)C2)cc1 (configuration not stated) |
| < 5 | O=C(S)c1ccc(OC(F)(F)F)cc1 |
| < 5 | O=C(S)c1ccco1 |
| < 5 | O=C(S)c1cccc2ccccc12 |
| < 5 | OC(=S)c1ccccc1 |
| < 5 | Cc1nc(-c2ccccc2)sc1C(=O)S |
| < 5 | CC1(C)CCN(c2ccc(C(=O)S)cc2)CC1 |
| < 5 | COc1cc2c(cc1OC)C(O)N(CC(=O)O)CC2 (configuration not stated) |
| < 5 | O=C(S)c1ccno1 |
| 14 | [N-]=[N+]=NS(=O)(=O)c1ccc2ccc(S(=O)(=O)NCCSc3ccccc3)cc2c1 |
| < 5 | O=C(S)c1cccc([N+](=O)[O-])c1 |
| < 5 | COc1cc(OC)cc(C(=O)S)c1 |
